From ChEMBL document CHEMBL4680175, “Sulfonamide-based ring-fused analogues for CAN508 as novel carbonic anhydrase inhibitors endowed with antitumor activity: Design, synthesis, and in vitro biological evaluation” (Eur J Med Chem, 2020)
Calls of active or inactive are those of the source. The calls are words filed in the database; no cut-off is given here.

What was measured:
Carbonic anhydrase 1 = Carbonic anhydrase 1 (Homo sapiens, UniProt P00915); experiment: Inhibition of recombinant human carbonic anhydrase 1 preincubated with enzyme for 15 mins by phenol red dye based stopped flow CO2 hydrase assay
Sequence of Carbonic anhydrase 1 (P00915 whole entry): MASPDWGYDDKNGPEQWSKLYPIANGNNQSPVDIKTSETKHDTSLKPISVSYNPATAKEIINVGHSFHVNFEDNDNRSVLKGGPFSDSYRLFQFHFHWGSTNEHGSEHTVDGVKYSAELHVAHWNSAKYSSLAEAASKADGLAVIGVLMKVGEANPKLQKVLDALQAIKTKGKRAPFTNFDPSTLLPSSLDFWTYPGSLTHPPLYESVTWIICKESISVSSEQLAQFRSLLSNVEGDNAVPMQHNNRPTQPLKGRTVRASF

Carbonic anhydrase 2 = Carbonic anhydrase 2 (Homo sapiens, UniProt P00918); experiment: Inhibition of recombinant human carbonic anhydrase 2 preincubated with enzyme for 15 mins by phenol red dye based stopped flow CO2 hydrase assay
Carbonic anhydrase 9 = Carbonic anhydrase 9 (Homo sapiens, UniProt Q16790); experiment: Inhibition of recombinant human carbonic anhydrase 9 preincubated with enzyme for 15 mins by phenol red dye based stopped flow CO2 hydrase assay
[1] = molecular target: Cyclin-dependent kinase 2/cyclin E1 (Homo sapiens, UniProt P24941); experiment: Inhibition of CDK2/cyclin E (unknown origin) expressed in baculovirus infected Sf21 insect cells using histone H1 as substrate in presence of [gamma33P]ATP
CDK9/cyclin T1 = CDK9/cyclin T1 (Homo sapiens, UniProt P50750); experiment: Inhibition of human full-length N-terminal GST/His6-tagged CDK9 (1 to 372 residues)/His6-tagged Cyclin-T1 (1 to 726 residues) expressed in sf9 cells using (YSPTSPS)2KK peptide as substrate in presence of [gamma33P]ATP
Sequence of CDK9/cyclin T1 (O60563 whole entry, the tested form may be a part): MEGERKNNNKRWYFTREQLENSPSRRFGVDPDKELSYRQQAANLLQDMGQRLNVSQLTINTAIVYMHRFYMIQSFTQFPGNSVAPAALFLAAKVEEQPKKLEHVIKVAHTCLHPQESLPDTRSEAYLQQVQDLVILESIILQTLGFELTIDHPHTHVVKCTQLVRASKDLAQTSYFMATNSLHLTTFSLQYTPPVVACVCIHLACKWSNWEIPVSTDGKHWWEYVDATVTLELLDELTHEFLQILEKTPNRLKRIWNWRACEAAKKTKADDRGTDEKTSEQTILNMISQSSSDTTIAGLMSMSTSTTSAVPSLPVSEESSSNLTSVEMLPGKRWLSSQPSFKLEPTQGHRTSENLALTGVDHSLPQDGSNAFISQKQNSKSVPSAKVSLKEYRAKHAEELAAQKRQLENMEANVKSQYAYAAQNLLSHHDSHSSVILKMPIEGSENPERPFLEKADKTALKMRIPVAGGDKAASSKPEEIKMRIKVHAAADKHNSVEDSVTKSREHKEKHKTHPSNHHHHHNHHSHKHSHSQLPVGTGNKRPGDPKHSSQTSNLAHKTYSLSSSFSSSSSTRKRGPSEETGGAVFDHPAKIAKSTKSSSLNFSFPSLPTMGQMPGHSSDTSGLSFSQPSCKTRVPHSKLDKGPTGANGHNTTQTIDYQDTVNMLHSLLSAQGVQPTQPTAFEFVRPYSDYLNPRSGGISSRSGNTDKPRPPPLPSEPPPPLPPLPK
Sequence of CDK9/cyclin T1 (P50750 whole entry, the tested form may be a part): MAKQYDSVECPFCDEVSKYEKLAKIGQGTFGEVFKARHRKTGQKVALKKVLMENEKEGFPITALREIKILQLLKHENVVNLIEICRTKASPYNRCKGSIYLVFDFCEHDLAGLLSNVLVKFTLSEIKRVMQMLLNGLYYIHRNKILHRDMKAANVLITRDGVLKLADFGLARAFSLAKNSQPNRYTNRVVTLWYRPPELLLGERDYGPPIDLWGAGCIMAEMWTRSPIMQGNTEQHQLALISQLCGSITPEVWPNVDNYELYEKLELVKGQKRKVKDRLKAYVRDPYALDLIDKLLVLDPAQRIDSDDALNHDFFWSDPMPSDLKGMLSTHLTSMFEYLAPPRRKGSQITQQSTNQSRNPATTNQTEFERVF

CCRF-CEM = experiment: Antitumor activity against human CCRF-CEM cells assessed as cell growth inhibition at 10 uM incubated for 48 hrs by sulforhodamine B assay; assay type: functional; conditions: read-out: GI
Method in brief: (§1)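 NCI Drug Evaluation Branch protocol: primary single-dose screen at 10 μM across a 57-line human cancer panel. Drug exposure is 48 h. Cell growth and viability are read by sulforhodamine B assay. Data are given as a mean graph of percent growth of treated cells and reported as percentage growth inhibition (GI%).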

K562 = experiment: Antitumor activity against human K562 cells assessed as cell growth inhibition at 10 uM incubated for 48 hrs by sulforhodamine B assay; assay type: functional; conditions: read-out: GI; method in brief: as §1
MOLT-4 = experiment: Antitumor activity against human MOLT4 cells assessed as cell growth inhibition at 10 uM incubated for 48 hrs by sulforhodamine B assay; assay type: functional; conditions: read-out: GI; method in brief: as §1
RPMI-8226 = experiment: Antitumor activity against human RPMI8226 cells assessed as cell growth inhibition at 10 uM incubated for 48 hrs by sulforhodamine B assay; assay type: functional; conditions: read-out: GI; method in brief: as §1
HOP-62 = experiment: Antitumor activity against human HOP62 cells assessed as cell growth inhibition at 10 uM incubated for 48 hrs by sulforhodamine B assay; assay type: functional; conditions: read-out: GI; method in brief: as §1
HOP-92 = experiment: Antitumor activity against human HOP92 cells assessed as cell growth inhibition at 10 uM incubated for 48 hrs by sulforhodamine B assay; assay type: functional; conditions: read-out: GI; method in brief: as §1
NCI-H226 = experiment: Antitumor activity against human NCI-H226 assessed as cell growth inhibition at 10 uM incubated for 48 hrs by sulforhodamine B assay; assay type: functional; conditions: read-out: GI; method in brief: as §1
NCI-H322M = experiment: Antitumor activity against human NCI-H322M cells assessed as cell growth inhibition at 10 uM incubated for 48 hrs by sulforhodamine B assay; assay type: functional; conditions: read-out: GI; method in brief: as §1
NCI-H460 = experiment: Antitumor activity against human NCI-H460 cells assessed as cell growth inhibition at 10 uM incubated for 48 hrs by sulforhodamine B assay; assay type: functional; conditions: read-out: GI; method in brief: as §1
NCI-H522 = experiment: Antitumor activity against human NCI-H522 cells assessed as cell growth inhibition at 10 uM incubated for 48 hrs by sulforhodamine B assay; assay type: functional; conditions: read-out: GI; method in brief: as §1
HCT-116 = experiment: Antitumor activity against human HCT116 cells assessed as cell growth inhibition at 10 uM incubated for 48 hrs by sulforhodamine B assay; assay type: functional; conditions: read-out: GI; method in brief: as §1
KM12 = experiment: Antitumor activity against human KM12 cells assessed as cell growth inhibition at 10 uM incubated for 48 hrs by sulforhodamine B assay; assay type: functional; conditions: read-out: GI; method in brief: as §1
SF-268 = experiment: Antitumor activity against human SF268 cells assessed as cell growth inhibition at 10 uM incubated for 48 hrs by sulforhodamine B assay; assay type: functional; conditions: read-out: GI; method in brief: as §1
SF-539 = experiment: Antitumor activity against human SF539 cells assessed as cell growth inhibition at 10 uM incubated for 48 hrs by sulforhodamine B assay; assay type: functional; conditions: read-out: GI; method in brief: as §1
SNB-75 = experiment: Antitumor activity against human SNB-75 cells assessed as cell growth inhibition at 10 uM incubated for 48 hrs by sulforhodamine B assay; assay type: functional; conditions: read-out: GI
Method in brief: (§2)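 NCI one-dose screen: 57-cell-line panel exposed at 10 μM for 48 h, Drug Evaluation Branch protocol. Growth and viability read by sulforhodamine B; data given as percent growth inhibition from the mean-graph of percent growth of treated cells.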

U-251 = experiment: Antitumor activity against human U251 cells assessed as cell growth inhibition at 10 uM incubated for 48 hrs by sulforhodamine B assay; assay type: functional; conditions: read-out: GI; method in brief: as §2
LOX IMVI = experiment: Antitumor activity against human LOX IMVI cells assessed as cell growth inhibition at 10 uM incubated for 48 hrs by sulforhodamine B assay; assay type: functional; conditions: read-out: GI; method in brief: as §1
CAKI-1 = experiment: Antitumor activity against human CAKI-1 cells assessed as cell growth inhibition at 10 uM incubated for 48 hrs by sulforhodamine B assay; assay type: functional; conditions: read-out: GI; method in brief: as §1
SK-MEL-2 = experiment: Antitumor activity against human SK-MEL-2 cells assessed as cell growth inhibition at 10 uM incubated for 48 hrs by sulforhodamine B assay; assay type: functional; conditions: read-out: GI; method in brief: as §1
SK-MEL-5 = experiment: Antitumor activity against human SK-MEL-5 cells assessed as cell growth inhibition at 10 uM incubated for 48 hrs by sulforhodamine B assay; assay type: functional; conditions: read-out: GI; method in brief: as §1
IGROV-1 = experiment: Antitumor activity against human IGROV1 cells assessed as cell growth inhibition at 10 uM incubated for 48 hrs by sulforhodamine B assay; assay type: functional; conditions: read-out: GI; method in brief: as §1
OVCAR-3 = experiment: Antitumor activity against human OVCAR-3 cells assessed as cell growth inhibition at 10 uM incubated for 48 hrs by sulforhodamine B assay; assay type: functional; conditions: read-out: GI; method in brief: as §1
OVCAR-8 = experiment: Antitumor activity against human OVCAR-8 cells assessed as cell growth inhibition at 10 uM incubated for 48 hrs by sulforhodamine B assay; assay type: functional; conditions: read-out: GI; method in brief: as §1
UO-31 = experiment: Antitumor activity against human UO-31 cells assessed as cell growth inhibition at 10 uM incubated for 48 hrs by sulforhodamine B assay; assay type: functional; conditions: read-out: GI; method in brief: as §2
PC-3 = experiment: Antitumor activity against human PC-3 cells assessed as cell growth inhibition at 10 uM incubated for 48 hrs by sulforhodamine B assay; assay type: functional; conditions: read-out: GI; method in brief: as §1
RXF 393 = experiment: Antitumor activity against human RXF 393 cells assessed as cell growth inhibition at 10 uM incubated for 48 hrs by sulforhodamine B assay; assay type: functional; conditions: read-out: GI; method in brief: as §1
SN12C = experiment: Antitumor activity against human SN12C cells assessed as cell growth inhibition at 10 uM incubated for 48 hrs by sulforhodamine B assay; assay type: functional; conditions: read-out: GI; method in brief: as §1
MCF7 = experiment: Antitumor activity against human MCF7 cells assessed as cell growth inhibition at 10 uM incubated for 48 hrs by sulforhodamine B assay; assay type: functional; conditions: read-out: GI; method in brief: as §1
MDA-MB-231 = experiment: Antitumor activity against human MDA-MB-231/ATCC cells assessed as cell growth inhibition at 10 uM incubated for 48 hrs by sulforhodamine B assay; assay type: functional; conditions: read-out: GI; method in brief: as §1
BT-549 = experiment: Antitumor activity against human BT-549 cells assessed as cell growth inhibition at 10 uM incubated for 48 hrs by sulforhodamine B assay; assay type: functional; conditions: read-out: GI; method in brief: as §1
T47D = experiment: Antitumor activity against human T-47D cells assessed as cell growth inhibition at 10 uM incubated for 48 hrs by sulforhodamine B assay; assay type: functional; conditions: read-out: GI; method in brief: as §2
MDA-MB-468 = experiment: Antitumor activity against human MDA-MB-468 cells assessed as cell growth inhibition at 10 uM incubated for 48 hrs by sulforhodamine B assay; assay type: functional; conditions: read-out: GI; method in brief: as §1
NCI/ADR-RES = experiment: Antitumor activity against human NCI/ADR-RES cells assessed as cell growth inhibition at 10 uM incubated for 48 hrs by sulforhodamine B assay; assay type: functional, cell-based; method in brief: as §1

SMILES | Ki (Carbonic anhydrase 1) [nM] | Ki (Carbonic anhydrase 2) [nM] | Ki (Carbonic anhydrase 9) [nM] | IC50 [1] [µM] | IC50 (CDK9/cyclin T1) [µM] | inhibition of growth at 10 µM (CCRF-CEM) [%] | inhibition of growth at 10 µM (K562) [%] | inhibition of growth at 10 µM (MOLT-4) [%] | inhibition of growth at 10 µM (RPMI-8226) [%] | inhibition of growth at 10 µM (HOP-62) [%] | inhibition of growth at 10 µM (HOP-92) [%] | inhibition of growth at 10 µM (NCI-H226) [%] | inhibition of growth at 10 µM (NCI-H322M) [%] | inhibition of growth at 10 µM (NCI-H460) [%] | inhibition of growth at 10 µM (NCI-H522) [%] | inhibition of growth at 10 µM (HCT-116) [%] | inhibition of growth at 10 µM (KM12) [%] | inhibition of growth at 10 µM (SF-268) [%] | inhibition of growth at 10 µM (SF-539) [%] | inhibition of growth at 10 µM (SNB-75) [%] | also measured
Nc1nn2cc(-c3ccccc3)[nH]c2c1/N=N/c1ccc(S(N)(=O)=O)cc1 | 957 | 75.4 | 38.1 | > 25 | > 25 | 80 | 67 | 86 | 94 | 58 | 74 | 47 | 63 | 80 | 69 | 77 | 67 | 63 | 80 | 99 | inhibition of growth at 10 µM (U-251): 61%; inhibition of growth at 10 µM (LOX IMVI): 83%; inhibition of growth at 10 µM (CAKI-1): 96%; inhibition of growth at 10 µM (SK-MEL-2): 68%; inhibition of growth at 10 µM (SK-MEL-5): 73%; inhibition of growth at 10 µM (IGROV-1): 85%; inhibition of growth at 10 µM (OVCAR-3): 53%; inhibition of growth at 10 µM (OVCAR-8): 63%; inhibition of growth at 10 µM (UO-31): 81%; inhibition of growth at 10 µM (PC-3): 68%; inhibition of growth at 10 µM (RXF 393): 93%; inhibition of growth at 10 µM (SN12C): 80%; inhibition of growth at 10 µM (MCF7): 54%; inhibition of growth at 10 µM (MDA-MB-231): 80%; inhibition of growth at 10 µM (BT-549): 41%; inhibition of growth at 10 µM (T47D): 57%; inhibition of growth at 10 µM (MDA-MB-468): 67%; Activity (NCI/ADR-RES): inactive
Cc1ccc(-c2nc3c(/N=N/c4ccc(S(N)(=O)=O)cc4)c(N)nn3c(N)c2C#N)cc1 | 3530 | 638 | 44.3 | 11.6 | > 12.5 | 88 | 80 | 96 | 116 | 57 | 80 | 35 | 34 | 72 | 71 | 86 | 71 | 65 | 69 | 51 | inhibition of growth at 10 µM (U-251): 68%; inhibition of growth at 10 µM (LOX IMVI): 78%; inhibition of growth at 10 µM (CAKI-1): 59%; inhibition of growth at 10 µM (SK-MEL-2): 73%; inhibition of growth at 10 µM (SK-MEL-5): 152%; inhibition of growth at 10 µM (IGROV-1): 63%; inhibition of growth at 10 µM (OVCAR-3): 76%; inhibition of growth at 10 µM (OVCAR-8): 56%; inhibition of growth at 10 µM (UO-31): 31%; inhibition of growth at 10 µM (PC-3): 68%; inhibition of growth at 10 µM (RXF 393): 72%; inhibition of growth at 10 µM (SN12C): 67%; inhibition of growth at 10 µM (MCF7): 72%; inhibition of growth at 10 µM (MDA-MB-231): 60%; inhibition of growth at 10 µM (BT-549): 44%; inhibition of growth at 10 µM (T47D): 66%; inhibition of growth at 10 µM (MDA-MB-468): 94%; Activity (NCI/ADR-RES): inactive
